Source: ChEMBL document CHEMBL1681647, “Targeting bacterial biofilms: design of a terpenoid-like library as non-toxic anti-biofilm compounds” (Bioorg Med Chem Lett, 2011)
pEC50: −log10 of the molar value. Activity calls are given as the source filed them. No cut-off for these calls is given here.

What was measured:
[1] = tested on: Pseudoalteromonas sp. D41; experiment: Antibiofilm activity in Pseudoalteromonas sp. D41 assessed as bacterial adhesion at 500 uM after 15 mins using DAPI staining by micro-plate fluorescence reader; type: functional; conditions: in the assay text read “15 h” for “15 mins”
How it was run: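 Single-concentration screen at 500 in triplicate. D41 was grown in VNSS at 20 °C to stationary phase, then resuspended in artificial sea water at OD600 0.2–0.4. Incubation was 15 h at 20 °C with an ASW adhesion control. Wells were NaCl-washed and fixed in 2% formaldehyde for 90 min at 4 °C, then DAPI-stained. Fluorescence of the ethanol-solubilized dye was read at 380 nm excitation and 495 nm emission.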

[2] = tested on: Pseudoalteromonas sp. D41; experiment: Antibiofilm activity in Pseudoalteromonas sp. D41 assessed as bacterial adhesion after 15 h using DAPI staining by micro-plate fluorescence reader; conditions: Pseudoalteromonas sp. D41, 15 h
[3] = tested on: Pseudoalteromonas sp. D41; experiment: Antibacterial activity against Pseudoalteromonas sp. D41 assessed as inhibition of bacterial growth up to 100 uM; type: functional
How it was run: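 Growth assay with D41 grown in VNSS at 20 °C, shaken at 120 rpm and sampled in exponential phase, then subcultured at OD600 0.1. Compound was added at concentrations from 1 to 100 in triplicate, with a growth control and a solvent (DMSO or methanol) control. Plates were shaken at 120 rpm at 20 °C and OD600 was read hourly.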

[4] = tested on: Pseudoalteromonas sp. D41; experiment: Antibiofilm activity in Pseudoalteromonas sp. D41 assessed as bacterial adhesion at 500 uM after 15 h using DAPI staining by micro-plate fluorescence reader

| pEC50 [2] | Structure (SMILES) | Activity [1] [%] | further results |
| --- | --- | --- | --- |
| – | COc1ccccc1-c1cn(C/C=C(\C)CCC=C(C)C)nn1 | 90 | – |
| 4.15 | COc1cc(OC)cc(-c2cn(C/C=C(\C)CC/C=C(\C)CCC=C(C)C)nn2)c1 | 0 | – |
| – | COc1cc(OC)cc(-n2cc(COC/C=C(\C)CC/C=C(\C)CCC=C(C)C)nn2)c1 | 76 | – |
| – | CC(C)=CCC/C(C)=C/COCc1cn(-c2ccc(O)cc2)nn1 | >90 | – |
| – | CC(C)=CCC/C(C)=C/CC/C(C)=C/Cn1cc(-c2cccc(O)c2)nn1 | 34 | – |
| 3.93 | COc1ccc(-n2cc(COC/C=C(\C)CC/C=C(\C)CCC=C(C)C)nn2)cc1 | 24 | – |
| – | CC(C)=CCC/C(C)=C/COCc1cn(-c2ccc(C(=O)O)cc2)nn1 | 39 | – |
| – | CC(C)=CCC/C(C)=C/CC/C(C)=C/COCc1cn(-c2ccc(C(=O)O)cc2)nn1 | >90 | – |
| 3.70 | COc1cccc(-n2cc(COC/C=C(\C)CC/C=C(\C)CCC=C(C)C)nn2)c1 | 25 | – |
| 3.99 | COc1cccc(-n2cc(COC/C=C(\C)CCC=C(C)C)nn2)c1 | 19 | inhibition [3]: inactive |
| – | CC(C)=CCC/C(C)=C/CC/C(C)=C/COCc1cn(-c2cccc(C(=O)O)c2)nn1 | >90 | – |
| – | COc1cc(OC)cc(-c2cn(C/C=C(\C)CCC=C(C)C)nn2)c1 | 90 | – |
| 3.78 | COc1ccccc1-n1cc(COC/C=C(\C)CCC=C(C)C)nn1 | 29 | – |
| 4.13 | CC(C)=CCC/C(C)=C/COCc1cn(-c2cccc(C(=O)O)c2)nn1 | 32 | inhibition [3]: inactive |
| 3.56 | COc1ccc(-n2cc(COC/C=C(\C)CCC=C(C)C)nn2)cc1 | 20 | – |
| – | COc1cccc(-c2cn(C/C=C(\C)CC/C=C(\C)CCC=C(C)C)nn2)c1 | – | Activity [4]: 15% |
| – | COc1ccccc1-n1cc(COC/C=C(\C)CC/C=C(\C)CCC=C(C)C)nn1 | 35 | – |
| – | CC(C)=CCC/C(C)=C/CC/C(C)=C/COCc1cn(-c2ccc(O)cc2)nn1 | 73 | – |
| 3.76 | CC(C)=CC(=O)C/C(C)=C/CC/C(C)=C/CC/C(C)=C/CO [ELEGANOLONE] | 17 | – |
| – | COc1cc(OC)cc(-n2cc(COC/C=C(\C)CCC=C(C)C)nn2)c1 | 76 | – |
| – | COc1cc(-n2cc(COC/C=C(\C)CCC=C(C)C)nn2)cc(OC)c1OC | 36 | – |
| – | COc1cc(-n2cc(COC/C=C(\C)CC/C=C(\C)CCC=C(C)C)nn2)cc(OC)c1OC | 50 | – |
| – | COc1cccc(-c2cn(C/C=C(\C)CCC=C(C)C)nn2)c1 | 90 | – |
| – | CC(C)=CCC/C(C)=C/CC/C(C)=C/COCc1cn(-c2cccc(O)c2)nn1 | >90 | – |
| 3.65 | CC(C)=C[C@@H](O)C/C(C)=C/CC/C(C)=C/CC/C(C)=C/CO [ELEGANEDIOL] | 14 | – |
| – | CC(C)=CCC/C(C)=C/COCc1cn(-c2cccc(O)c2)nn1 | 55 | – |
| – | COc1ccc(-c2cn(C/C=C(\C)CC/C=C(\C)CCC=C(C)C)nn2)cc1 | 46 | – |
| – | COc1ccc(-c2cn(C/C=C(\C)CCC=C(C)C)nn2)cc1 | 3 | – |
| – | CC(C)=CCC/C(C)=C/Cn1cc(-c2cccc(O)c2)nn1 | 30 | – |
